# According to ChEMBL document CHEMBL1122853, “New bicyclic antidepressant agent. Synthesis and activity of napactadine and related compounds” (J Med Chem, 1985):
# Calls of active or inactive are those of the source. No cut-off for these calls is given here.
# What was measured:
# Mus musculus [1] = assay: Effective dose required to prevent reserpine ptosis in mice, administered orally; NA=Not active at 100 mg/kg; type: functional, organism-based; set-up: dose 100 mg/kg
# Procedure, shortened: (§1)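 Male Swiss-Webster or Harlan ICR mice, five per dose. Drug in saline given po or ip per line. Reserpine 2.5 mg/kg ip 30 min later. Complete absence of ptosis at 45 min after reserpine scored as positive. ED50 by Litchfield-Wilcoxon or Horn method, with 95% confidence intervals.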
# Mus musculus [2] = assay: Effective dose required to prevent reserpine ptosis in mice, administered intraperitoneally; NA=Not active at 100 mg/kg; type: functional, organism-based; set-up: dose 100 mg/kg; procedure, shortened: as §1
# Mus musculus [3] = assay: Effective dose required to prevent reserpine ptosis in mice administered (po)orally; NA=Not active; type: functional, organism-based; procedure, shortened: as §1
# Mus musculus [4] = assay: Effective dose required to prevent reserpine ptosis in mice, administered intraperitoneally.; type: functional, organism-based; procedure, shortened: as §1
# [5] = Therapeutic index administered perorally in mouse; type: organism-based; conditions: in vivo, po, read-out: Therapeutic index
# Procedure, shortened: (§2)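 Index from mouse LD50 over reserpine-ptosis ED50 by the same route. […] Deaths recorded at 1 and 24 h; Litchfield-Wilcoxon calculation.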
# [6] = Therapeutic index administered intraperitoneally in mouse; type: organism-based; conditions: in vivo, ip, read-out: Therapeutic index; procedure, shortened: as §2
# Mus musculus [7] = assay: Effective dose required to prevent reserpine ptosis in mice, administered intraperitoneally; type: functional; conditions: ip; procedure, shortened: as §1
# Mus musculus [8] = assay: Electrical shock aggression was evaluated in mice, administered intraperitoneally; type: functional; conditions: ip
# Procedure, shortened: (§3)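 Pairs of mice placed under an inverted 1000 cm3 beaker and shocked through the floor grid (3 mA, 3 Hz) for 2 min. Drug given ip 30 min before testing; scored all-or-none against a saline group. Fighting counted as inhibited when mean attacks fell 1.5 SD below the vehicle mean.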
# Mus musculus [9] = assay: Effective dose required to potentiate yohimbine hydrochloride induced lethality in mice, administered intraperitoneally; type: functional; conditions: ip
# Procedure, shortened: (§4)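 Male Swiss-Webster or Swiss ND/4 mice, 20-24 g, randomized into groups of 10 and housed five per cage. Test drug in saline given ip, with a saline control group. Yohimbine hydrochloride 20 mg/kg sc was given 30 min later, and mice were then reaggregated.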
# Mus musculus [10] = assay: Effective dose required to prevent reserpine ptosis in mice, administered orally(po); type: functional; procedure, shortened: as §1
# [11] = Lethal dose in mouse p.o.; type: toxicity, organism-based; conditions: in vivo, po
# [12] = Lethal dose in mouse i.p.; type: toxicity, organism-based; conditions: in vivo, ip
# Procedure, shortened: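 Male Swiss-Webster albino mice, 20-24 g, in groups of five. Each group received one dose ip in saline (prepared 30 min before injection) at 10 mL/kg. Mice were held singly for about 5 h, then housed together with food and water. Deaths were counted at 1 and 24 h. LD50 by Litchfield-Wilcoxon.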
# Mus musculus [13] = assay: Effective dose required to prevent reserpine ptosis in mice, administered (po)orally; type: functional; procedure, shortened: as §1
# Mus musculus [14] = assay: Effective dose against yohimbine hydrochloride induced lethality in mice, administered intraperitoneally; type: functional; conditions: ip; procedure, shortened: as §4
# Mus musculus [15] = assay: Effective dose required to prevent reserpine ptosis in mice, administered orally; type: functional; conditions: po; procedure, shortened: as §1
# Mus musculus [16] = assay: Electrical shock aggression was evaluated in mice, administered intraperitoneally; NA means no aggression blockade at 46.4 mg/kg; type: functional, organism-based; set-up: dose 46.4 mg/kg; procedure, shortened: as §3
# Mus musculus [17] = assay: Effective dose required to prevent reserpine ptosis in mice, administered orally(po); NA=Not active at 100 mg/kg; type: functional, organism-based; set-up: dose 100 mg/kg; procedure, shortened: as §1
# Mus musculus [18] = assay: Effective dose required to prevent reserpine ptosis in mice, administered po; NA=Not active; type: functional, organism-based; procedure, shortened: as §1
# Mus musculus [19] = assay: Effective dose required to potentiate yohimbine hydrochloride induced lethality in mice, administered intraperitoneally; NA=Not active; type: functional, organism-based
# Procedure, shortened: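 Male Swiss-Webster or Swiss ND/4 mice, 20-24 g, randomized into groups of 10 and aggregated five per cage. Test drug in saline given ip, with a saline control group. Yohimbine HCl (20 mg/kg, sc) injected 30 min later, then mice reaggregated.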
smiles,measurement,setting,value
CC(C)/N=C(/Cc1ccc2ccccc2c1)NC(C)C,ED50,Mus musculus [1],inactive
same,ED50,Mus musculus [2],inactive
C/N=C(/Cc1c(O)ccc2ccccc12)NC,ED50,Mus musculus [3],inactive
CC/N=C(/Cc1ccc2cc(C)ccc2c1)NCC,ED50,Mus musculus [2],inactive
CC/N=C(/Cc1c(Cl)ccc(Cl)c1Cl)NCC,ED50,Mus musculus [4],inactive
C/N=C(/Cc1ccc2ccccc2c1)NC.Cl [NAPACTADINE HYDROCHLORIDE],selectivity ratio,[5],34
same,selectivity ratio,[6],5
same,ED50,Mus musculus [7],12.6 mg/kg
same,ED50,Mus musculus [8],12.6 mg/kg
same,ED50,Mus musculus [9],0.8 mg/kg
same,ED50,Mus musculus [10],17.1 mg/kg
same,LD50,[11],584 mg/kg
same,LD50,[12],68.1 mg/kg
Cl.N=C(Cc1ccc2ccccc2c1Cl)N1CCN(c2ccccc2)CC1,ED50,Mus musculus [10],16.2 mg/kg
Cl.N=C(Cc1ccc2ccccc2c1)N1CCOCC1,ED50,Mus musculus [13],17.1 mg/kg
CC/N=C(/Cc1ccc2ccccc2c1Cl)NCC.Cl,ED50,Mus musculus [14],41 mg/kg
same,ED50,Mus musculus [2],inactive
same,ED50,Mus musculus [15],41 mg/kg
C/N=C(/Cc1ccc2cc(O)ccc2c1)NC.Cl,ED50,Mus musculus [13],23.7 mg/kg
Cl.N=C(Cc1ccc2ccccc2c1Cl)N1CCOCC1,ED50,Mus musculus [10],15 mg/kg
Cl.Cl.N=C(Cc1ccc2ccccc2c1)NCCN1CCOCC1,ED50,Mus musculus [13],14.7 mg/kg
Cc1ccc(C/N=C(/N)Cc2ccc3ccccc3c2)c(C)c1,ED50,Mus musculus [1],inactive
CC1CN(C(=N)Cc2ccc3ccccc3c2)CC(C)O1.Cl (configuration not stated),ED50,Mus musculus [13],28.7 mg/kg
Cl.N=C(Cc1ccc2ccccc2c1)N1CCC(O)(Cc2ccccc2)CC1,ED50,Mus musculus [10],22.5 mg/kg
Cl.N=C(Cc1ccc2ccccc2c1Cl)N1CCCC1,ED50,Mus musculus [15],2.9 mg/kg
C/N=C(/Cc1ccc([N+](=O)[O-])cc1)NC.Cl,selectivity ratio,[5],213
same,selectivity ratio,[6],67
same,ED50,Mus musculus [7],3.2 mg/kg
same,ED50,Mus musculus [9],20 mg/kg
same,ED50,Mus musculus [16],inactive
same,ED50,Mus musculus [13],3.2 mg/kg
same,LD50,[11],681 mg/kg
same,LD50,[12],215 mg/kg
C/N=C(/Cc1ccc(OC)c(OC)c1)NC,ED50,Mus musculus [4],inactive
C/N=C(/Cc1ccc(C)cc1)NC,ED50,Mus musculus [4],inactive
CC/N=C(/Cc1cccc(C(F)(F)F)c1)NCC.Cl,ED50,Mus musculus [7],5.1 mg/kg
same,ED50,Mus musculus [9],12.8 mg/kg
COc1ccc(CC/N=C(/N)Cc2ccc3ccccc3c2)cc1OC,ED50,Mus musculus [17],inactive
Cl.N=C(Cc1ccc2ccccc2c1Cl)N1CCC(Cc2ccccc2)CC1,ED50,Mus musculus [15],19.6 mg/kg
CC/N=C(/Cc1ccc(Br)cc1)NCC.Cl,ED50,Mus musculus [7],2.8 mg/kg
same,ED50,Mus musculus [9],2.7 mg/kg
COc1ccccc1N1CCN(C(=N)Cc2ccc3ccccc3c2)CC1,ED50,Mus musculus [17],inactive
CC/N=C(/Cc1cccc2ccccc12)NCC,ED50,Mus musculus [4],inactive
C/N=C(/Cc1cc2ccccc2cc1C)NC,ED50,Mus musculus [18],inactive
same,ED50,Mus musculus [4],inactive
CC/N=C(/Cc1ccc(Cl)cc1Cl)NCC,ED50,Mus musculus [4],inactive
Cl.N=C(Cc1ccc2ccccc2c1Cl)N1CCC(O)(c2ccc(Cl)cc2)CC1,ED50,Mus musculus [10],10.8 mg/kg
Cl.N=C(Cc1ccc2ccccc2c1Cl)N1CCC(c2ccccc2)CC1,ED50,Mus musculus [15],8.8 mg/kg
CC/N=C(/COc1cc(Cl)c(Cl)cc1Cl)NCC,ED50,Mus musculus [4],inactive
Cl.Cl.N=C(Cc1ccc2ccccc2c1Cl)NCCCN1CCOCC1,ED50,Mus musculus [10],3.2 mg/kg
Cl.N=C(Cc1ccc2ccccc2c1Cl)N1CCN(c2cccc(Cl)c2)CC1,ED50,Mus musculus [10],16.2 mg/kg
Cl.N=C(Cc1ccc2ccccc2c1Cl)N1CCC(O)(c2ccccc2)CC1,ED50,Mus musculus [10],24.5 mg/kg
C/N=C(/Cc1ccc2cc(OC)ccc2c1)NC.Cl,ED50,Mus musculus [7],19 mg/kg
same,ED50,Mus musculus [19],inactive
same,ED50,Mus musculus [15],23.7 mg/kg
CN(C)CCCN1c2ccccc2CCc2ccccc21 [IMIPRAMINE],ED50,Mus musculus [7],13 mg/kg
same,ED50,Mus musculus [8],23 mg/kg
same,ED50,Mus musculus [9],0.7 mg/kg
same,ED50,Mus musculus [13],14 mg/kg
Cl.N=C(Cc1ccc2ccccc2c1)N1CCC(c2ccccc2)CC1,ED50,Mus musculus [15],14.7 mg/kg
Cl.N=C(Cc1ccc2ccccc2c1)N1CCCCC1,ED50,Mus musculus [15],11 mg/kg
N=C(Cc1ccc2ccccc2c1)N1CCN(c2ccccc2)CC1,ED50,Mus musculus [17],inactive
CC/N=C(/COc1ccc(Cl)c(Cl)c1)NCC.Cl,ED50,Mus musculus [7],3.3 mg/kg
same,ED50,Mus musculus [9],3.5 mg/kg
CC/N=C(/Cc1cccc(C)c1)NCC,ED50,Mus musculus [4],inactive
Cl.N=C(Cc1ccc2ccccc2c1)N1CCCC1,ED50,Mus musculus [13],11 mg/kg
COc1ccc2cc(CC(=N)N3CCC(c4ccccc4)CC3)ccc2c1,ED50,Mus musculus [17],inactive
C/N=C(/Cc1ccc(-c2ccccc2)cc1)NC,ED50,Mus musculus [4],inactive
N=C(Cc1ccc2ccccc2c1Cl)N1CCN(C(c2ccccc2)c2ccccc2)CC1,ED50,Mus musculus [17],inactive
CN1CCN(C(=N)Cc2ccc3ccccc3c2)CC1.Cl,ED50,Mus musculus [13],14.7 mg/kg
C/N=C(\NC)c1ccccc1.Cl,ED50,Mus musculus [7],0.8 mg/kg
same,ED50,Mus musculus [9],4 mg/kg
CCC(=O)C1(c2ccccc2)CCN(C(=N)Cc2ccc3ccccc3c2)CC1,ED50,Mus musculus [17],inactive
CNC(=N)Cc1ccc2ccccc2c1.Cc1ccc(S(=O)(=O)O)cc1.Cl,ED50,Mus musculus [10],22.5 mg/kg
C/N=C(\NC)C(c1ccc(Cl)cc1)c1ccc(Cl)cc1.Cl,ED50,Mus musculus [7],2.4 mg/kg
same,ED50,Mus musculus [14],27.2 mg/kg
C/N=C(/COc1ccc(Cl)cc1Cl)NC.Cl,ED50,Mus musculus [7],7.5 mg/kg
CN(CCO)C(=N)Cc1ccc2ccccc2c1.Cl,ED50,Mus musculus [13],19.6 mg/kg
N=C(Cc1ccc2ccccc2c1Cl)N1CCN(Cc2ccccc2)CC1,ED50,Mus musculus [17],inactive
CC(C)/N=C(/N)Cc1ccc2ccccc2c1,ED50,Mus musculus [17],inactive
C/N=C(/Cc1ccc2ccccc2c1Cl)NC.Cl,ED50,Mus musculus [7],11 mg/kg
same,ED50,Mus musculus [9],26.1 mg/kg
same,ED50,Mus musculus [13],15 mg/kg
CC/N=C(/Cc1ccc(F)cc1)NCC,ED50,Mus musculus [4],inactive
CC/N=C(/Cc1ccc2ccccc2c1)NCC.Cl,ED50,Mus musculus [7],19.6 mg/kg
same,ED50,Mus musculus [9],19.6 mg/kg
same,ED50,Mus musculus [10],31 mg/kg
CC/N=C(/Cc1c(Cl)cccc1Cl)NCC,ED50,Mus musculus [4],inactive
CC/N=C(/Cc1ccc(Cl)c(Cl)c1)NCC.Cl,selectivity ratio,[5],7
same,selectivity ratio,[6],3
same,ED50,Mus musculus [7],9.3 mg/kg
same,ED50,Mus musculus [9],6 mg/kg
same,ED50,Mus musculus [16],inactive
same,ED50,Mus musculus [13],12.6 mg/kg
same,LD50,[11],90 mg/kg
same,LD50,[12],31.6 mg/kg
COc1ccc2cc(CC(=N)N3CCCC3)ccc2c1,ED50,Mus musculus [17],inactive
C/N=C(/Cc1ccc2cc(C)ccc2c1)NC.Cl,ED50,Mus musculus [7],19.6 mg/kg
same,ED50,Mus musculus [19],inactive
same,ED50,Mus musculus [15],31.6 mg/kg
C/N=C(/Cc1ccc2ccccc2c1O)NC.Cl,ED50,Mus musculus [13],26.1 mg/kg
Cl.N=C(Cc1ccc2ccccc2c1)N1CCC(N2CCCCC2)CC1,ED50,Mus musculus [13],40.8 mg/kg
